ABHD4 inh – ABHD4 (mouse) inhibition, primary FP screen | 370,000 tested, 0.54% active | AID 720543 | purified mABHD4, FP-Rh probe fluorescence polarization | inhibition, % at 8.92 µM;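 active means inhibition exceeding the mean over every tested compound plus 3 SD, cut at about 30% in these data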
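Doses – 8.92 µM, single dose · Material – wild-type mouse ABHD4 protein · Replication – single well per compound (singlicate) · Measure – percent inhibition of probe binding, normalized to plate controls · Schedule – 45 min compound pre-incubation plus 60 min probe step, 25 °C · Detection – fluorescence polarization with parallel and perpendicular emission, 525/598 nm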
HTRA1 inh – blocks human HTRA1 serine peptidase; recombinant HTRA1, FP-rhodamine activity-based probe, fluorescence polarization; inhibition, % at 5.96 µM; Q92743; 340,000 tested, 0.5% active; in the data active means inhibition above about 36%
Target sequence (Q92743 whole entry, looked up): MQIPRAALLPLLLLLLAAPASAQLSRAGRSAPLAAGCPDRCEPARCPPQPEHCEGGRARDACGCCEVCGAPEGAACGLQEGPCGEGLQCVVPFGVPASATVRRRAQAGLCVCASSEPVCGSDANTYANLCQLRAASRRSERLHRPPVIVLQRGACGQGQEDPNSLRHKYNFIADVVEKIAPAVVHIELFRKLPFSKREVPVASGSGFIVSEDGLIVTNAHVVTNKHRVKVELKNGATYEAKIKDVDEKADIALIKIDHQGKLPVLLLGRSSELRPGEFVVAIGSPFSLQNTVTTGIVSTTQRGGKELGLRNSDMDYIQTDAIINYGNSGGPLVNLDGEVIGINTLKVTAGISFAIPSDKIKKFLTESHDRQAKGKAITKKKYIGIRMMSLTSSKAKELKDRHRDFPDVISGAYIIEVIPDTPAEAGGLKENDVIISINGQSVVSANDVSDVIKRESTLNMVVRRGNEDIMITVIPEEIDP
RBBP9 inhibitor – inhibitors of human serine hydrolase RBBP9; O75884; 220,000 tested, 0.2% active; recombinant RBBP9, FP-Rh probe fluorescence polarization; inhibition, % at 7.94 µM; AID 1515;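 active means inhibition above the campaign mean of all tested compounds plus 3 SD, cut at about 14% in these data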
Target sequence (O75884 whole entry, looked up): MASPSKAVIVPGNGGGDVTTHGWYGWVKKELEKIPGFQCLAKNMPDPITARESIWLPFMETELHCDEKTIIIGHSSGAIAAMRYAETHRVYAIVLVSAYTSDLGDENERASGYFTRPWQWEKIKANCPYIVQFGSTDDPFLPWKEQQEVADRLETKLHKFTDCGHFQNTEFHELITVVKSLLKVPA
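Test system – recombinant human RBBP9 · Input – RBBP9 2.5 µM in dispensing solution, pre-mixing · Medium – Tris buffer pH 8.0, NaCl, Pluronic · Schedule – preincubation 30 min plus labeling 45 min at 25 °C · Measured by – fluorescence polarization · Measure – % inhibition · Controls – DMSO and no-protein wells · Replicates – one well per compound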
SIAE inh – human SIAE inhibition, primary screen; SIAE FP-Rh probe binding, fluorescence polarization; 370,000 tested, 0.69% active; Q9HAT2; inhibition, % at 9.66 µM;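 active means inhibition above a cutoff: mean of compounds within the control limits plus 3 SD of those, cut at about 17% in these data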
RBBP9 confirm – human RBBP9 inhibition, confirmation. shares compounds with RBBP9 inhibitor. recombinant RBBP9, FP-Rh probe fluorescence polarization. inhibition, % at 7.94 µM. 410 tested, 36% active. AID 1537;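 active means inhibition above the hit cutoff derived for the primary screen, cut at about 15% in these data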
HTRA1 inh conf – confirmation of human HTRA1 inhibitors; shares compounds with HTRA1 inh; recombinant HTRA1, FP-rhodamine activity-based probe, fluorescence polarization; inhibition, % at 5.96 µM; 1,600 tested, 66% active;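 active means mean inhibition over three repeats above a set limit taken from the earlier primary screen, cut at about 37% in these data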;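 further: inhibitors block probe binding so polarization drops and inhibition rises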
mABHD4 conf – ABHD4 (mouse) inhibition, FP confirmation; shares compounds with ABHD4 inh; purified mABHD4, FP-Rh probe fluorescence polarization; inhibition, % at 8.92 µM; 1,800 tested, 55% active;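 active means mean inhibition across replicates above the hit cutoff set in the primary screen, cut at about 30% in these data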
SIAE confirm – human SIAE inhibition, confirmation; shares compounds with SIAE inh; SIAE FP-Rh activity-based probe, fluorescence polarization; inhibition, % at 9.66 µM; 2,300 tested, 13% active;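 active means mean inhibition of the replicates above the hit cutoff set in the primary screen, cut at about 17% in these data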;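 further: inhibitors lower polarization as more probe stays unbound to SIAE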
Large screens that a line does not name were inactive (follow-up assays come after a bar, where shown). Compounds with a hit are over-represented: about 1.4% of the library has one in this group of screens.

CCN(CC)c1ccc(N=Cc2c(O)n(-c3cc(OC)ccc3OC)c(=O)[nH]c2=O)cc1	ABHD4 inh 65.3, HTRA1 inh 45.7, SIAE inh 24.6 | HTRA1 inh conf inactive | mABHD4 conf inactive | SIAE confirm inactive
COc1cc2cc(C(=O)N3CC(COS(C)(=O)=O)c4ccc(O)cc43)[nH]c2c(OC)c1OC (stereo not drawn)	none (no result: ABHD4 inh, RBBP9 inhibitor, SIAE inh)
CC(C)(O)/C=C/C(=O)C(C)(O)C1C(O)CC2(C)C3CC=C4C(C=C(O)C(=O)C4(C)C)C3(C)C(=O)CC12C (stereo not drawn)	none (no result: RBBP9 inhibitor)
OCCNc1c2c(nc3ccccc13)CCCC2	none
O=P1(NCCCl)OCCC(OO)N1CCCl (stereo not drawn)	none (no result: HTRA1 inh, RBBP9 inhibitor)
CC(=O)c1ccc2c(c1)C1C(Cl)C(Sc3ccccc3[N+](=O)[O-])CC1C(c1ccccc1)N2 (stereo not drawn)	SIAE inh 17.7
N[C@H](CO)Cc1ccccc1	none (no result: RBBP9 inhibitor)
COC(=O)C1C=C2c3cccc4[nH]cc(c34)CC2N(C)C1 (stereo not drawn)	RBBP9 inhibitor 21.3 (no result: ABHD4 inh, HTRA1 inh, SIAE inh)
CNc1ccc2nc3ccccc3[n+](C)c2c1	ABHD4 inh 118.6, HTRA1 inh 114.9, SIAE inh 108.0 (no result: RBBP9 inhibitor) | HTRA1 inh conf 101.4 | mABHD4 conf 101.3 | SIAE confirm 113.3
CC1=CC(C)CC(C)OC(=O)CC(c2ccc(O)cc2)NC(=O)C(Cc2c(Br)[nH]c3ccccc23)N(C)C(=O)C(C)NC(=O)C(C)C1 (stereo not drawn)	none (no result: RBBP9 inhibitor)
COc1ccc(OC)c(N2C(=O)NC(=O)/C(=C/c3ccc([N+](=O)[O-])s3)C2=O)c1	HTRA1 inh 48.2 | HTRA1 inh conf 43.2
Cc1cc(OC(=O)c2ccco2)c2c3c(c(=O)oc2c1)CCCC3	HTRA1 inh 41.9 | HTRA1 inh conf inactive
CCN(CC)c1ccc(N=Cc2c(O)n(Cc3ccco3)c(=O)[nH]c2=O)cc1	ABHD4 inh 45.4, HTRA1 inh 41.8 | HTRA1 inh conf inactive | mABHD4 conf inactive
COC(=O)C1=C(c2ccc(-c3ccccc3)c(F)c2)C[C@@H]2CC[C@H]1N2C(=O)N1CCCC1	none (no result: RBBP9 inhibitor)
CCC(CO)NC(=O)C1C=C2c3cccc4[nH]cc(c34)CC2N(C)C1 (stereo not drawn)	none
CC(=O)c1ccc2c(c1)C1C(Cl)C(Sc3ccccc3[N+](=O)[O-])CC1C(c1ccccc1[N+](=O)[O-])N2 (stereo not drawn)	none
CCN1C(=O)/C(=C\c2ccc([N+](=O)[O-])s2)C(=O)NC1=S	none (no result: ABHD4 inh, HTRA1 inh, SIAE inh)
CN1CCN2c3ccc(N)cc3CC3(C(=O)NC(=O)NC3=O)C2C1 (stereo not drawn)	RBBP9 inhibitor 20.5 (no result: HTRA1 inh) | RBBP9 confirm 64.9
COc1ccc2c(c1O)-c1c(OC)c(OC)cc3c1[C@H](C2)N(C)CC3	none (no result: RBBP9 inhibitor)
C[n+]1c2ccccc2nc2ccc(NCCO)cc21	ABHD4 inh 96.9, HTRA1 inh 85.8, SIAE inh 60.4 (no result: RBBP9 inhibitor) | HTRA1 inh conf 86.5 | mABHD4 conf 62.5 | SIAE confirm 67.6
CN1/C(=C\C=C\C2=[N+](C)c3ccc4ccccc4c3C2(C)C)C(C)(C)c2ccccc21	RBBP9 inhibitor 131.6 (no result: ABHD4 inh, HTRA1 inh, SIAE inh)
NC(N)=N/N=C/c1ccc(N(c2ccccc2)c2ccccc2)cc1	ABHD4 inh 42.4, HTRA1 inh 45.5, SIAE inh 21.7 (no result: RBBP9 inhibitor) | HTRA1 inh conf 59.7 | mABHD4 conf 71.0 | SIAE confirm 36.0
Cc1cc(OC(=O)c2cccs2)c2c3c(c(=O)oc2c1)CCCC3	none
CCOC(=O)[C@]1(C#N)[C@@H]2C=CC(C(C)=O)=CN2[C@@H](C(N)=O)[C@@H]1c1ccsc1	SIAE inh 17.5
O=C(NCCN1CCC2(CC1)C(=O)NCN2c1ccccc1)c1ccc(F)cc1	none (no result: HTRA1 inh, RBBP9 inhibitor)
CNc1ccc2oc(C[C@H]3O[C@@]4(CC[C@H]3C)O[C@H]([C@H](C)C(=O)c3ccc[nH]3)[C@H](C)C[C@H]4C)nc2c1C(=O)O	ABHD4 inh 29.9 (no result: RBBP9 inhibitor) | mABHD4 conf inactive
c1ccc(Nc2ccc(Nc3ccccc3)cc2)cc1	HTRA1 inh 55.9 (no result: RBBP9 inhibitor) | HTRA1 inh conf 42.6
COc1ccc(-n2c(/C=C/c3ccc(O)c(O)c3)nc3ccccc3c2=O)cc1	HTRA1 inh 65.7 (no result: RBBP9 inhibitor) | HTRA1 inh conf 62.9
C=Cn1ccnc1P(=S)(c1nccn1C=C)c1nccn1C=C	HTRA1 inh 40.6 | HTRA1 inh conf 42.8
COc1ccc(-n2nnnc2C(CCSC)N2CCC3(CC2)C(=O)NCN3c2ccccc2)cc1 (stereo not drawn)	none (no result: HTRA1 inh, RBBP9 inhibitor)
CN1C2CCC1CC(OC(c1ccccc1)c1ccc(Cl)cc1)C2 (stereo not drawn)	none (no result: HTRA1 inh, RBBP9 inhibitor)
CC(C)(C)NC(=O)C1CN=C(c2ccccc2)c2cc(Cl)ccc2N1C(=O)C1CCC1 (stereo not drawn)	none (no result: HTRA1 inh, RBBP9 inhibitor)
CC(=O)OC1CCC2(C)C3CCC4(C)C(OC(C)=O)CCC4C3C(C)C2(O)C1 (stereo not drawn)	none (no result: RBBP9 inhibitor)
CC[C@H](C)/C=C(C)/C=C/C1=CC2=C(Cl)C(=O)[C@@](C)(OC(C)=O)C(=O)C2=CO1	HTRA1 inh 77.7 (no result: ABHD4 inh, RBBP9 inhibitor, SIAE inh)
CC(C)C[C@H]1N=C(c2ccccc2)c2ccccc2N(CC(=O)NC(C)(C)C)C1=O	none (no result: HTRA1 inh, RBBP9 inhibitor)
CC(C)(C)c1ccc(O)c(N=Cc2c(O)ccc3ccccc23)c1	HTRA1 inh 50.0 (no result: RBBP9 inhibitor) | HTRA1 inh conf 62.6
CCC(C)/C=C(C)/C=C/C1=CC2=C(Cl)C(=O)C(C)(OC(C)=O)C(=O)C2=CO1 (stereo not drawn)	HTRA1 inh 44.0 (no result: ABHD4 inh, SIAE inh) | HTRA1 inh conf 68.1
CC1Oc2cc3c(-c4c(O)cc(O)c5c(O)c6c(cc45)OC(C)C(C)C6=O)c(O)cc(O)c3c(O)c2C(=O)C1C (stereo not drawn)	HTRA1 inh 66.4 (no result: ABHD4 inh, SIAE inh) | HTRA1 inh conf 80.6
CCCN1CCc2cccc3c2[C@H]1Cc1ccc(O)c(O)c1-3	HTRA1 inh 77.3 (no result: ABHD4 inh, RBBP9 inhibitor, SIAE inh) | HTRA1 inh conf 65.6
CN1/C(=C\C=Nc2ccccc2)C(C)(C)c2ccccc21	none
O=S1(=O)NCC2(CC2)CN1Cc1ccccc1	none (no result: HTRA1 inh, RBBP9 inhibitor)
O=C(/C=C/c1ccccc1)N1Cc2ccccc2-n2nncc2C1	none (no result: RBBP9 inhibitor)
CC(=NCCCn1ccnc1)c1c(O)n(C2CCCCC2)c(=O)[nH]c1=O	none
CN(C)C1C(=O)C(C(N)=O)=C(O)C2(O)C(=O)C3=C(O)c4c(O)cccc4C(C)(O)C3C(O)C12 (stereo not drawn)	ABHD4 inh 67.2, HTRA1 inh 56.3 (no result: RBBP9 inhibitor) | HTRA1 inh conf inactive | mABHD4 conf inactive
CC(C)C[C@H]1C(=O)N2CCC[C@H]2[C@]2(O)O[C@](NC(=O)[C@@H]3C=C4c5cccc6[nH]cc(c56)C[C@H]4N(C)C3)(C(C)C)C(=O)N12	HTRA1 inh 41.9 (no result: ABHD4 inh, RBBP9 inhibitor, SIAE inh)

From PubChem BioAssay
